Entries after “also recorded” stand apart in the source; their conditions may differ.
Experiments:
[1] = tested on: TR146 cells; test: Western blotting of phospho-MKP1 and c-Fos induction; assay type: cell-based, human; conditions: for Induction of p-MKP1 and c-Fos by peptide fragments: 15 µM, 2 h, individually or in combination; for Induction of p-MKP1 and c-Fos: serum-free DMEM, 2 h post-stimulation, Western blot, Ece1-I-VIII incubated at 1.5 – 70 µM (Fig. 2a: 1.5 µM)
Summary of the method: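 Serum-starved TR146 cells treated for 2 h in serum-free DMEM, then lysed on ice for 30 min in modified RIPA buffer (pH 7.4) with protease and phosphatase inhibitors. 20 µg protein resolved on 12% SDS-PAGE and transferred to nitrocellulose. Blots probed for phospho-MKP1 and c-Fos (primary 1:1000, HRP secondary 1:10,000), detected by chemiluminescence. α-actin used as loading control.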

[2] = tested on: TR146 cells; test: Cytokine determination in culture supernatants; assay type: cell-based, human; conditions: for Induction of cytokines (G-CSF) by peptide fragments: 15 µM, 24 h, individually or in combination
[3] = tested on: TR146 cells; test: Cell damage assay; assay type: cell-based, human; conditions: for Damage of epithelial cells (LDH release) by peptide fragments: 70 µM, 24 h, individually or in combination; for Induction of damage (LDH release): Ece1-I-VIII at 70 µM (Fig. 2b)
Summary of the method: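 Confluent TR146 cells serum-starved overnight, then exposed to test peptides for 24 h in serum-free DMEM. Culture supernatants assayed for lactate dehydrogenase activity with a colorimetric cytotoxicity kit. Activity quantified against a recombinant porcine LDH standard curve.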

[4] = tested on: TR146 cells; test: Transcription factor; assay type: cell-based, human; conditions: 3 h post-stimulation, sub-lytic concentrations
Summary of the method: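 Serum-starved TR146 cells treated for 3 h in serum-free DMEM. Nuclear proteins recovered by differential lysis. 5 µg nuclear extract assayed for c-Fos DNA binding by plate-based transcription factor ELISA. Results expressed as fold-change in A450nm relative to resting cells.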

[5] = tested on: multiple human epithelial cell types; test: Direct lysis of epithelial cells; assay type: cell-based; conditions: not shown
[6] = tested on: red blood cells; test: Hemolysis of red blood cells; assay type: cell-based; conditions: not shown
[7] = FRET intercalation into phospholipid liposomes; conditions: phospholipid liposomes (DOPC with or without cholesterol), 100 mM KCl, 5 mM HEPES, pH 7.0
Summary of the method: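 Probe-dilution FRET assay. Phospholipid liposomes carried 1% (mol/mol) each of donor NBD-PE and acceptor rhodamine-PE. Lipids were dried from chloroform, taken up in 100 mM KCl, 5 mM HEPES, pH 7.0, and tip-sonicated. They then went through three 30 min cycles of 60°C heating and 4°C cooling and were held at 4°C for at least 12 h. After test peptide addition, intercalation was read as the rise in the donor (531 nm) to acceptor (593 nm) intensity ratio.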

[8] = Impedance spectroscopy of tethered bilayer lipid membranes; conditions: tBLMs, DOPC with or without cholesterol, 100 mM KCl, 5 mM HEPES, pH 7.0, room temperature
Summary of the method: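 tBLMs (10% tethering, 90% spacer lipids) were formed by solvent exchange from 3 mM lipid in ethanol, then buffered in 100 mM KCl, 5 mM HEPES, pH 7.0. Membranes were rinsed three times with buffer. Conductance and capacitance were recorded for 20 min before test peptide was injected at various concentrations, all at room temperature. Concentration-dependent conductance changes were averaged.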

[9] = Planar lipid bilayers; conditions: 5 mM HEPES, 100 mM KCl, pH 7.0, 37°C, Ece1-III62–93 0.125 µM (DOPC), Ece1-III62–92K 4 µM
Summary of the method: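 Montal-Mueller planar bilayers were bathed in 5 mM HEPES, 100 mM KCl, pH 7.0 (specific conductivity 17.2 mS/cm) at 37°C. Test peptide was added and membrane current was recorded for permeabilization events up to rupture.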

[10] = tested on: TR146 cells; test: Whole cell patch clamp; assay type: cell-based, human; conditions: membrane potential −60 mV, room temperature
Summary of the method: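 TR146 cells cultured 48 h and recorded at 10–30% confluence while superfused with modified Krebs solution (pH 7.4). Pipettes 5–7 MΩ, filled with potassium acetate/KCl/HEPES/EGTA solution (free Ca2+ 40 nM). Current-voltage curves from 1 s steps, −100 to +50 mV. Treatments added to superfusate at final concentration, with vehicle controls and an ionomycin positive control. Cells analysed counted per condition.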

[11] = tested on: TR146 cells; test: Calcium flux; assay type: cell-based, human; conditions: Fura-2, readings up to 3 h
Summary of the method: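 Confluent TR146 monolayers loaded for 1 h at 37°C/5% CO2 with Fura-2 (2.5 mM stock in Pluronic F-127/DMSO) plus probenecid in HEPES-buffered saline (2 mM CaCl2, 10 mM glucose, pH 7.4). Dye then replaced by saline. Baseline read for 10 min at excitation 340 nm/emission 520 nm. Peptides added at different concentrations. Cytosolic calcium expressed as a fluorescence ratio.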

[12] = Circular dichroism spectroscopy; assay type: physicochemical; conditions: 15 µM peptide, 100 mM KCl, 5 mM HEPES, pH 7
Summary of the method: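 Peptide at 15 µM in 100 mM KCl, 5 mM HEPES, pH 7.0, in a 1.0 mm quartz cuvette, run at 25°C and 40°C. Spectra are the average of four scans, collected at 1 nm intervals with 2 nm bandwidth.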

Substance	Induction of p-MKP1 and c-Fos by peptide fragments [1]	Induction of cytokines (G-CSF) by peptide fragments [2]	Damage of epithelial cells (LDH release) by peptide fragments [3]	Induction of p-MKP1 and c-Fos [1]	Induction of damage (LDH release) ([3]; 24 h post-stimulation)	Intercalation into lipid membranes (FRET) [7]	Permeabilization of tethered lipid membranes (conductance) [8]	Lesions induced in planar lipid membranes [9]	Calcium influx (intracellular calcium level) [11]	Secondary structure by circular dichroism [12]	Induction of G-CSF secretion ([2]; 24 h post-stimulation)	other results
Ece1-III62–85: N-terminal hydrophobic region of Ece1-III62–93	Neither	Neither	Neither	–	–	–	–	–	–	–	–	–
SIIGIIMGILGNIPQVIQIIMSIVKAFKGNKR [Ece1-III62–93]	–	–	–	induced	induced	able to efficiently intercalate; also recorded: slightly enhanced intercalation for pure DOPC	enhanced in the presence of cholesterol	heterogeneous and transient lesions leading finally to a rupture of the membrane	associated with calcium influx	α-helical conformation	–	Concentrations sufficient to induce c-Fos DNA binding [4]: 1.5 to 15 µM; Concentrations required to induce damage-associated cytokine IL-1α ([2]; 24 h post-stimulation): 70 µM; Concentrations required to induce damage-associated cytokine IL-6 ([2]; 24 h post-stimulation): 70 µM; Concentrations sufficient to induce G-CSF ([2]; 24 h post-stimulation): 1.5 to 15 µM; Concentrations sufficient to induce GM-CSF ([2]; 24 h post-stimulation): 1.5 to 15 µM; Induction of cytokines ([2]; 24 h post-stimulation, peptides 1.5 – 70 µM): induced; Concentrations required to induce damage (LDH release) ([3]; 24 h post-stimulation): 70 µM; Direct lysis of multiple human epithelial cell types [5]: directly lyse multiple human epithelial cell types; Hemolysis of red blood cells [6]: induce hemolysis of red blood cells; Evoked current in epithelial cells (patch clamp) [10]: causes an inward current
Ece1-III86–93: C-terminal hydrophilic region of Ece1-III62–93 (KAFKGNKR; UniProt Q07730 86-93, looked up, fragment)	Neither	Neither	Neither	–	–	–	–	–	–	–	–	–
Ece1-III62–93AA: Ece1-III62–93 with C-terminal KR motif substituted to AA	–	–	–	still induced	significantly reduced	did not affect membrane intercalation	significantly reduced	–	significantly reduced	–	still induced	–
SIIGIIMGILGNIPQVIQIIMSIVKAFKGNK [Ece1-III62–92K]	–	–	–	induces	induces	induces	induces	heterogeneous and transient lesions leading to membrane rupture	induces	α-helical	induces	Induction of IL-1α secretion ([2]; 24 h post-stimulation): induces

— paper PMC4851236 (Nature, 2016)
